Bioassay records deposited in PubChem BioAssay by several laboratories.
The list is not random: actives were taken first. Their share in the collection is about 2.4%.
DNA FID counter = fluorescent intercalator displacement, NS3 helicase counter-screen; DNA fluorescent intercalator displacement, fluorescence; inhibition, % at 7.9 µM; actives 0.17% (n = 290,000); AID 1845; in the data active means inhibition above about 37%;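 further: 0% = vehicle and 100% = reference compound; higher means more ethidium bromide displaced from hairpin DNA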
Apaf-1 inh = blocks human Apaf-1 apoptosome activity; reconstituted apoptosome caspase-3 activity, DEVD-Rh110 fluorescence; inhibition, % at 20 µM; actives 0.71% (n = 330,000); O14727; active means inhibition of at least 40% at 20 µM;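 further: plate controls were DMSO wells for no effect and DEVD-CHO caspase inhibitor wells for full effect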
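System – cell-free apoptosome with Apaf-1, procaspase-3 and caspase-9 · Buffer or medium – pH 7.5 Hepes buffer with CHAPS, BSA, DTT · Also added – cytochrome c with DEVD-Rh110 · Times – 30 min compound preincubation, 50 min activation, room temperature · Technique – Rh110 fluorescence intensity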
TMEM16A act = mouse TMEM16A channel activation, primary screen; Q8BHY3; AID 623877; HEK293 TMEM16A/YFP-H148Q/I152L, iodide quench fluorescence; hits give low values; B-score at 10 µM; actives 0.3% (n = 340,000);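 active means fluorescence-ratio B-score plate-corrected deviation score at least 3 library SD below zero, with starting fluorescence score within 5 deviations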;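 further: channel opened by trigger with iodide after compound preincubation; score built on the fluorescence ratio of max minus min over baseline; more negative score means more quench and so TMEM16A activation or potentiation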
UBC13 polyUb = inhibitors of human UBC13 polyubiquitin chain formation | P61088 | TR-FRET | inhibition, % at 20 µM | actives 0.47% (n = 330,000); in the data active means inhibition above about 45%, passing the limit was not always enough
TMEM16A inh = blocks the mouse calcium-activated chloride channel TMEM16A | Q8BHY3 | HEK293 TMEM16A/YFP iodide influx fluorescence, ionomycin | normalized B-score (activity score, 25-100; higher = stronger inhibition) at 10 µM | actives 1.2% (n = 310,000);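 active means ratio plate-corrected score three or more library SD toward inhibition, starting fluorescence score within five deviations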;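 further: score derived from kinetic fluorescence span divided by baseline fluorescence per well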
Casp3 UBC13 ctr = inhibits human caspase-3 in UBC13 counter-screen | shares compounds with UBC13 polyUb | Recombinant caspase-3, Caspase-Glo 3/7 luminescence, 60 min | inhibition, % at 20 µM | actives 4% (n = 1,400) | AID 488856;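 active means mean inhibition across replicates above about 26%, limit read from the data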;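 further: plate controls were DMSO with caspase-3 for no effect and DMSO wells lacking enzyme for full effect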
UBC13 conf = confirmation of human UBC13 polyubiquitin inhibitors; shares compounds with UBC13 polyUb; actives 68% (n = 1,400); UBC13 polyubiquitination, TR-FRET, biochemical; inhibition, % at 10 µM; in the data active means inhibition above about 45%
* marks the source's active call; other numbers are inactive results; i = inactive; · = not tested or not shown.

SMILES	DNA FID counter	Apaf-1 inh	TMEM16A act	UBC13 polyUb	TMEM16A inh	Casp3 UBC13 ctr	UBC13 conf
COc1ccc(-c2nnc(SCC(=O)Nc3cc(F)ccc3C)o2)cc1	-3.9	1.8	i	47.3*	i	-0.7	35.4
COc1ccc(Nc2nc(N3CCCC3)c3ccccc3n2)cc1	14.6	39.5	i	50.8*	i	-2.2	48.8*
Cc1cccc(OCc2n(CC(=O)OC3CC(C)CCC3C(C)C)c3ccccc3[n+]2C)c1 (configuration not stated)	31.0	50.3*	-6.21*	59.2*	100*	5.5	91.8*
Cc1cc(C)c(C)c(S(=O)(=O)N2CCN(C(=O)CCC(=O)N3CCOCC3)CC2)c1C	-39.8	-4.0	i	15.5	i	·	·
Cc1c(C)c2cc(Cl)c(OCC(=O)NCCCn3ccnc3)cc2oc1=O	5.6	-12.8	i	14.5	i	·	·
Cc1nccn1-c1c2c(c(C#N)c3nc4ccccc4n13)CCCC2	·	·	i	·	·	·	·
Cc1ccc(S(=O)(=O)Nc2c(C)[nH]c(=O)[nH]c2=O)cc1C	3.7	-0.7	i	-6.4	i	·	·
CN(C)S(=O)(=O)N1CCC(Oc2cccc(C(=O)NC3CCCCC3)c2)CC1	-51.7	-1.3	i	-1.0	i	·	·
CCN(CCCNC(=O)c1cc2c(-c3cccc(OC)c3)nn(C)c2s1)Cc1ccccc1	22.4	7.5	i	49.1*	i	-4.6	46.6*
O=C(NCCCN1CCN(c2ccc(F)cc2)CC1)C1CCCN(c2ncnc3c2nc2n3CCCCC2)C1 (configuration not stated)	15.6	8.6	i	82.9*	i	0.6	106.7*
O=C(C1=C[C@@H](c2coc3ccccc3c2=O)C[C@@H](OCc2ccc(CO)cc2)O1)N1CCN(Cc2ccc3c(c2)OCO3)CC1	-8.3	22.3	i	75.6*	i	-1.2	56.9*
COc1cc(OC)cc(C(=O)N2CCN(c3ccc(N4CCOCC4)nn3)CC2)c1	·	-2.4	i	10.6	i	·	·
CCOc1ccc(C(C)NC(=S)NC2CCCCC2)cc1 (configuration not stated)	-15.3	0.5	i	9.6	i	·	·
CCc1ccc(OC)c(S(=O)(=O)Nc2ccc(Cc3ccncc3)cc2)c1	-19.0	26.7	i	6.5	i	·	·
O=C(NC1CCCc2ccccc21)c1ccccc1 (configuration not stated)	-4.0	-14.4	i	2.5	i	·	·
Cc1ccc(C)c(N2CCN(C(=O)CCS(=O)(=O)c3ccc4c(c3)NC(=O)C(C)S4)CC2)c1 (configuration not stated)	-30.9	16.3	i	6.7	i	·	·
COc1ccc(COCC(O)CN2CCC(CN3C(=O)c4cccc5cccc(c45)C3=O)CC2)cc1OC (configuration not stated)	12.3	2.0	i	72.9*	i	-4.0	65.1*
C=CCc1ccc(OCCOCCOc2cccc3cccnc23)c(OC)c1	-35.0	16.4	i	15.8	i	·	·
CCN1CCN(Cc2ccc(NC(=O)c3cc(NC(=O)c4cc(C)on4)cc(OC)c3)cc2C(F)(F)F)CC1	41.6*	33.1	i	52.5*	i	-3.0	25.8
Cc1nc(N)sc1C(=O)OCC(C)C	-7.5	-5.0	i	55.9*	i	-5.1	41.7
O=C(CNC(=O)OCc1ccccc1)NCC(=O)Oc1ccc([N+](=O)[O-])cc1	·	·	i	·	·	·	·
Cc1ccc(OCC(=O)NNC(=S)NC(=O)C2CC2)c(C)c1	-27.1	-4.6	i	85.1*	i	1.9	105.6*
O=c1c(Cl)c(NCCCO)cnn1-c1nc2ccccc2[nH]1	-6.2	-20.2	i	90.7*	i	92.8*	109.5*
O=C(CCC(=O)c1cccs1)NCc1cccc(C(F)(F)F)c1	·	6.7	i	-0.6	i	·	·
CCCn1c(SCC(=O)NC2CCCC2)nc2c1c(=O)n(C)c(=O)n2C	-14.6	-1.5	i	0.6	i	·	·
